# From PubChem BioAssay
# The source made the active and inactive calls.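 Rule for the calls, unless noted: active = viability at or below 30% in both replicate assays; inconclusive = viability at or below 30% in just one of the two assays; inactive = the rest.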
# Assays:
# [1] = reducers of endogenous Her2 protein level, primary screen, SKBR3 breast tumor cells, AlphaScreen, ATP viability (AID 461;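 active = Her2 level under about 52% in both replicate screens, with viability over 70% of control, limit read from the data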;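 for Her2 level: lower value means less Her2 protein in the cells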;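 for viability: percent of carrier control wells set as 100% viability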); details: 18-24 h, measured here: SKBR3 viability, ATP luminescence, at 10 µM
# [2] = target: Receptor tyrosine-protein kinase erbB-2 (Homo sapiens) (UniProt P04626); test: as above; details: 18-24 h, at 10 µM, stronger effect = lower value
# [3] = SK-BR-3 cell growth inhibitors, pilot screen, 24 h, human (AID 572;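 active = viability at or below 10% of carrier control in both of two separate runs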;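 note: compound exposure lasted between 18 and 24 h rather than exactly 24 h; 100% = carrier-treated control wells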); details: SK-BR-3 viability, CellTiter-Glo luminescence, at 10 µM, stronger effect = lower value
# [4] = HUVEC growth inhibition – cell-based, human, primary screen (AID 575); details: HUVEC proliferation, CellTiter-Glo luminescence, 72 h; at 10 µM; stronger effect = lower value;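 note: 100% = median of untreated cell wells with 0.1% DMSO on each plate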
# How it was run: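 System: primary human umbilical vein endothelial cells; Quantity: 1250 endothelial cells in each well; Buffer or medium: supplemented EBM, 2% fetal bovine serum; Doses: one dose, 10 µM final, 0.1% DMSO; Incubation: 72 h compound incubation; Technique: ATP-based CellTiter-Glo luminescent read; Evaluation: percent of median DMSO-control luminescence; Controls: vehicle and MePR control wells.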
# [5] = growth inhibitors of H69AR lung tumor, primary screen, human, duplicate replicates (AID 580;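 active = viability at or under a set limit in both replicates, limit being median viability minus 3 SD, cut at about 48% in these data, passing the limit was not always enough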;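 note: 100% = mean luminescence of untreated wells and 0% = no signal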); details: H69AR lung tumor cells viability, ATP luminescence, 72 h; at 10 µM; stronger effect = lower value
# [6] = reversal of MRP1-mediated doxorubicin resistance, pilot screen, H69AR cells, doxorubicin co-treatment (AID 601;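 active = viability loss from added drug above about 55%, and viability with drug at most 40%, in both replicates, limit read from the data, passing the limit was not always enough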); details: CellTiter-Glo, 72 h, at 10 µM; for differential viability (reversal): stronger effect = higher value
# [7] = 384-well plate pilot, post-Golgi transport modulator project, inhibition of yeast transport mutant growth (AID 636; in the data active = inhibition above about 31%); details: absorbance 615 nm, about 18 h, stronger effect = higher value
# [8] = growth suppression of yeast trafficking mutant, preliminary HTS, modulators of trafficking downstream of Golgi apparatus project, 1536-format plate, OD 615 nm (AID 637; in the data active = inhibition above about 30%); details: yeast transport mutant growth, absorbance 615 nm, 18 h; stronger effect = higher value
# [9] = H69AR cells + 2 uM doxorubicin, measured here: viability with 2 uM doxorubicin, stronger effect = lower value
# [10] = H69AR cells, compound alone cytotoxicity
# Sequence of Receptor tyrosine-protein kinase erbB-2 (Homo sapiens) (P04626 whole entry, looked up): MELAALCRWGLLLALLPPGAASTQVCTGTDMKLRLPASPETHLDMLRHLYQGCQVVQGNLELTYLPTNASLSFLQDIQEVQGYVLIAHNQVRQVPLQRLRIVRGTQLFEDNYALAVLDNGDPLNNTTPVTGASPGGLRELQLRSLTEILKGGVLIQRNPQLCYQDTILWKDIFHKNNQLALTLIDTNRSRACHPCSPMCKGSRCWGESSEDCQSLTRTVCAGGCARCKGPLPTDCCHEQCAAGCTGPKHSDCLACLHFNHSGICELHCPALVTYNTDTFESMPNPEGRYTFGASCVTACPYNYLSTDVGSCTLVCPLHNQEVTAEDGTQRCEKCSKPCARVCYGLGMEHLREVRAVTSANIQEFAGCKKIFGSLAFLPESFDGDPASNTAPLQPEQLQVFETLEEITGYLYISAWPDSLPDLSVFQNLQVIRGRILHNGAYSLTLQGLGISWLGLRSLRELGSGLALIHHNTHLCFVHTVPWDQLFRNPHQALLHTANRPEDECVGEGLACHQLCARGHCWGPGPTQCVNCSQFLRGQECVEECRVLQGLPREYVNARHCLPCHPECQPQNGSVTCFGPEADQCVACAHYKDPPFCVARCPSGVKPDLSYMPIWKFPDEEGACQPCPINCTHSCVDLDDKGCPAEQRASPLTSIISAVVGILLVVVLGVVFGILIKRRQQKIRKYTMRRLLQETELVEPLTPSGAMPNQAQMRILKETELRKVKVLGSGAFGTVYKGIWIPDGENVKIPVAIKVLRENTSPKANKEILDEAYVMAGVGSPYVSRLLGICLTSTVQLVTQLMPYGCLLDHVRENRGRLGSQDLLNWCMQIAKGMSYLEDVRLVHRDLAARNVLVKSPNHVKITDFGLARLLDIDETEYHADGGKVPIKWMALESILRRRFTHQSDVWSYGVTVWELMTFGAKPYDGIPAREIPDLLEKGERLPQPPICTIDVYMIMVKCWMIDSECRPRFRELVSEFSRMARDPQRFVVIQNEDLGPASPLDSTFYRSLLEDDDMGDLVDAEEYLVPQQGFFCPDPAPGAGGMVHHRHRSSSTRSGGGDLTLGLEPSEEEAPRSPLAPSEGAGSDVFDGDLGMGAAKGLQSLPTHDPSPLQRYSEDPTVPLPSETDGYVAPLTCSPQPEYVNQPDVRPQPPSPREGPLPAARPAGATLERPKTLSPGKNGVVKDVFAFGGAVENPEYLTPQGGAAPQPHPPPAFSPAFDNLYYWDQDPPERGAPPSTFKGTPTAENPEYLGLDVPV
Structure (SMILES),viability [1] [%],Her2 level [2],viability [3],viability [4],viability [5],differential viability (reversal) ([6]; H69AR cells + 2 uM doxorubicin),"viability [6, 9] [%]","viability [6, 10] [%]",inhibition [7],inhibition [8]
CSc1ccccc1NC(=O)c1c(Br)cnn1C,89.5,94.5% (inactive),89.5% (inactive),79.2% (inactive),101% (inactive),6.58% (inactive),94.2,101,-2.6% (inactive),-4.44% (inactive)
O=C(Nc1ccc2nc(-c3cccs3)[nH]c2c1)c1ccco1,108,98.5% (inactive),108% (inactive),94.2% (inactive),75.2% (inactive),1.25% (inactive),74,75.2,0.13% (inactive),2.95% (inactive)
CCOC(=O)C1CCN(c2c(NCCN3CCN(c4ccccc4)CC3)c(=O)c2=O)CC1,87.5,98.5% (inactive),87.5% (inactive),92.1% (inactive),99.1% (inactive),-5.04% (inactive),104,99.1,0.38% (inactive),-3.33% (inactive)
COc1ccc(C)cc1S(=O)(=O)N(CC(=O)O)c1ccccc1,118,114% (inactive),118% (inactive),106% (inactive),86.1% (inactive),-11.2% (inactive),97.2,86.1,-2.84% (inactive),4.75% (inactive)
Cc1cc(NC(=O)Cc2cn3ccsc3n2)n(-c2ccccc2)n1,91,103% (inactive),91% (inactive),91.8% (inactive),94.9% (inactive),5.08% (inactive),89.9,94.9,-0.64% (inactive),0.33% (inactive)
COc1ccc(C2CC(=O)C3=C(C2)Nc2ccccc2N(C(=O)C2CC2)C3c2cccnc2)cc1OC (stereo not given),99.5,96.5% (inactive),99.5% (inactive),89% (inactive),97.9% (inactive),1.81% (inactive),96.1,97.9,-0.79% (inactive),-1.67% (inactive)
CC(=O)N1CCC2(CC1)CC(=O)c1cc(OCC(=O)NCc3ccc(C)cc3)ccc1O2,97,84% (inactive),97% (inactive),99.4% (inactive),90% (inactive),-0.255% (inactive),90.3,90,-2.76% (inactive),0.91% (inactive)
CCCc1ccc(S(=O)(=O)NCCc2ccncc2)cc1,96,91.5% (inactive),96% (inactive),85.4% (inactive),106% (inactive),16.6% (inactive),89.6,106,-4.19% (inactive),-1.27% (inactive)
Cc1ccc(-n2nnnc2SCC(=O)c2cc(C)n(-c3cc(C)on3)c2C)cc1,91,83% (inactive),91% (inactive),88.5% (inactive),65.4% (inactive),-28.2% (inactive),93.6,65.4,-2.86% (inactive),1.11% (inactive)
CCOC(=O)C(NC(C)=O)(Nc1ccc(S(=O)(=O)Nc2nccs2)cc1)C(F)(F)F (stereo not given),120,106% (inactive),120% (inactive),102% (inactive),109% (inactive),3.07% (inactive),106,109,0.39% (inactive),8.57% (inactive)
CCCn1c(-c2ccc(F)cc2)cnc1SCC(=O)O,128,98.5% (inactive),128% (inactive),101% (inactive),84.8% (inactive),3.56% (inactive),81.2,84.8,-3.33% (inactive),2.79% (inactive)
COc1ccc(-n2c(=O)[nH]cc(C(=O)Nc3ccc(NC(C)=O)cc3)c2=O)cc1,100,106% (inactive),100% (inactive),98.8% (inactive),96.1% (inactive),0.385% (inactive),95.7,96.1,-3.78% (inactive),0% (inactive)
COc1ccc(C(=O)NCc2nnc(SCC(=O)Nc3cc(C)cc(C)c3)o2)cc1OC,89.5,102% (inactive),89.5% (inactive),99.6% (inactive),89.3% (inactive),7.32% (inactive),82,89.3,0.13% (inactive),1.33% (inactive)
O=C(O)C1CC(=O)N(Cc2ccccc2)C1 (stereo not given),109,96.5% (inactive),109% (inactive),91.2% (inactive),90.2% (inactive),0.445% (inactive),89.8,90.2,-5.39% (inactive),6.23% (inactive)
CN1CCN(C(=O)CCC(=O)c2ccc(F)cc2)CC1,114,79.5% (inactive),114% (inactive),96.4% (inactive),94.8% (inactive),7.6% (inactive),87.2,94.8,-8.53% (inactive),-3.77% (inactive)
CCOC(=O)C1=C(c2ccccc2)N2CCN=C2S1,94.5,100% (inactive),94.5% (inactive),100% (inactive),94.8% (inactive),5.97% (inactive),88.8,94.8,-0.93% (inactive),-9.68% (inactive)

Structure (SMILES),viability [1] [%],Her2 level [2],viability [3],viability [4],viability [5],differential viability (reversal) ([6]; H69AR cells + 2 uM doxorubicin),"viability [6, 9] [%]","viability [6, 10] [%]",inhibition [7],inhibition [8]
Cc1cc(C)c2c(CC(=O)NCc3ccco3)coc2c1,94,81.5% (inactive),94% (inactive),71.3% (inactive),91.1% (inactive),1.32% (inactive),89.8,91.1,-6.27% (inactive),-6.03% (inactive)
Cc1cc(C)c2c(C)nn(C3CCCCC3)c2n1,81.5,114% (inactive),81.5% (inactive),80.8% (inactive),95.5% (inactive),12.3% (inactive),83.2,95.5,6.62% (inactive),14.1% (inactive)
O=C(CN1C(=O)CCSc2ccccc21)Nc1ccccc1,113,94% (inactive),113% (inactive),111% (inactive),104% (inactive),15.9% (inactive),88.2,104,-7.67% (inactive),-7.78% (inactive)
COc1ccc(C(CNC(=O)c2ccc(OCC3CCCO3)cc2)N2CCOCC2)cc1 (stereo not given),90,93.5% (inactive),90% (inactive),82.9% (inactive),105% (inactive),13.8% (inactive),90.7,105,-1.33% (inactive),-2.42% (inactive)
CCOC(=O)c1cc(CC)sc1NC(=O)CCC(=O)O,121,93% (inactive),121% (inactive),96% (inactive),93.8% (inactive),2.2% (inactive),91.6,93.8,-6.13% (inactive),0.32% (inactive)
CCCSc1nc2c(c(=O)[nH]c(=O)n2C)n1CCc1ccccc1,89.5,92% (inactive),89.5% (inactive),83.8% (inactive),86.8% (inactive),-9.79% (inactive),96.6,86.8,-7.47% (inactive),7.42% (inactive)
COc1ccc(S(=O)(=O)N2CCC(C(=O)c3ccc4c(c3)OCCO4)CC2)cc1,88.5,108% (inactive),88.5% (inactive),61.7% (inactive),91.5% (inactive),7.49% (inactive),84,91.5,-1.95% (inactive),-8.69% (inactive)
Cn1cccc1-c1cc(C(=O)O)[nH]n1,129,110% (inactive),129% (inactive),106% (inactive),93.8% (inactive),-7.12% (inactive),101,93.8,-4.61% (inactive),1.64% (inactive)
COc1cccc(-n2c(SC3CCOC3=O)nc3ccccc3c2=O)c1 (stereo not given),94.5,99.5% (inactive),94.5% (inactive),88.2% (inactive),94.4% (inactive),10.5% (inactive),83.8,94.4,-5.2% (inactive),-6.03% (inactive)
COCCCNC(=O)c1ccccc1NS(=O)(=O)c1ccc(C)cc1,91,98% (inactive),91% (inactive),92.1% (inactive),101% (inactive),9.35% (inactive),91.2,101,-4.27% (inactive),-5.24% (inactive)
O=S(=O)(c1ccc(OCC(O)CN2CCC(Cc3ccccc3)CC2)cc1)N1CCOCC1 (stereo not given),81.5,81.5% (inactive),81.5% (inactive),73.4% (inactive),84.8% (inactive),-9.48% (inactive),94.2,84.8,-6.45% (inactive),-5.24% (inactive)
CNC(=O)CSc1nnc(-c2cc(C)cc(C)c2)o1,94.5,99% (inactive),94.5% (inactive),93.4% (inactive),108% (inactive),13.4% (inactive),95.1,108,-3.07% (inactive),-3.06% (inactive)
CCCn1c2c(c(O)c(C(=O)NC)c1=O)CCCC2,124,95% (inactive),124% (inactive),92.7% (inactive),86% (inactive),-7.29% (inactive),93.3,86,-4.34% (inactive),2.42% (inactive)
COC(=O)COc1nc(C)c(Br)c(OC)n1,96.5,99% (inactive),96.5% (inactive),105% (inactive),116% (inactive),25.9% (inactive),90,116,-3.95% (inactive),7.54% (inactive)
CCOC(=O)c1oc2cccc(OC(C)=O)c2c1C,106,82% (inactive),106% (inactive),89.9% (inactive),85.6% (inactive),-0.89% (inactive),86.5,85.6,-5.6% (inactive),3.11% (inactive)
Cc1cccc(C)c1NC(=O)N1CCN(C2CCCCC2)CC1,111,92.5% (inactive),111% (inactive),109% (inactive),104% (inactive),12.6% (inactive),91.6,104,-8.03% (inactive),-2.55% (inactive)
